In ChEMBL document CHEMBL1125046, “Beta-lactam analogues of oxotremorine. 3- and 4-methyl-substituted 2-azetidinones” (J Med Chem, 1990):
pEC50: −log10 of the molar value.

How the values were obtained:
Cavia porcellus [1] = organism: Cavia porcellus; assay: In vitro muscarinic activity against guinea pig ileum was determined; type: functional
In short: (§1)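 Isolated ileum contractions recorded isotonically at 1 g tension with a displacement transducer. Cumulative concentration-response curves built by raising agonist concentration stepwise by a factor of 2.15. Maximal response expressed as a percentage of the carbachol maximum.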

Cavia porcellus [2] = organism: Cavia porcellus; assay: Maximal contractile response as a percentage of that elicited by carbachol.; type: functional; in short: as §1
[3] = target: Muscarinic acetylcholine receptor; assay: In vitro inhibition of binding of (-)-[3H]-NMS to Muscarinic acetylcholine receptor of rat cerebral cortex was determined; type: tissue-based
In short: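 Rat cerebral cortex (male Sprague-Dawley, 200–300 g) homogenised in 50 mM Na-K phosphate buffer, pH 7.4, then centrifuged and resuspended at 10 mg wet tissue/mL. Competition with 0.3 nM (–)-[3H]NMS for 30 min at 30 °C, followed by filtration. Nonspecific binding defined with 10 μM atropine. IC50 from a one-site nonlinear fit, converted to Ki by Cheng-Prusoff using NMS Kd 0.076 nM. Three experiments, each in triplicate.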

[4] = target: Muscarinic acetylcholine receptor; assay: Dissociation constant of the drug-Muscarinic acetylcholine receptor complex.; type: protein assay, Cavia porcellus

Row | SMILES | pEC50 (Cavia porcellus [1]) | Emax (Cavia porcellus [2]) | Ki [3] [nM] | Kd [4] [nM]
1 | CC1CCN(CC#CCN2CCCC2)C1=O (configuration not stated) | 6.30 | 100 | 1200 | 11500
2 | O=C1CCN1CC#CCN1CCCC1 | 6.54 | 100 | 940 | 
3 | CC1CN(CC#CCN2CCCC2)C1=O (configuration not stated) | 4.62 | 23 | 5600 | 
4 | CC1CCC(=O)N1CC#CC[N+](C)(C)C (configuration not stated) | 6.74 | 100 | 610 | 1700
5 | CC1CC(=O)N1CC#CC[N+](C)(C)C (configuration not stated) | 4.26 | 97 | 19600 | 
6 | CC1CC(=O)N1CC#CCN1CCCC1 (configuration not stated) |  | 0 | 990 | 1700
7 | CC1CC(=O)N1CC#CCN(C)C (configuration not stated) | 4.06 | 95 | 43000 | 
8 | CC1CC(=O)N(CC#CCN2CCCC2)C1 (configuration not stated) |  | 0 | 5000 | 10000
9 | CC1CCC(=O)N1CC#CCN(C)C (configuration not stated) | 6.04 | 102 | 2200 | 4300
10 | CC1CCC(=O)N1CC#CCN1CCCC1 (configuration not stated) |  | 0 | 56 | 93
11 | O=C1CCCN1CC#CCN1CCCC1 [OXOTREMORINE] | 7.46 | 100 | 830 | 930
